CaV13 ICDI inh – Primary screen for inhibitors of IQ motif and Ca2+-dependent inactivation inhibitor domain binding in CACNA1D, Förster resonance energy transfer in living cells, …; HEK cells, CFP/YFP FRET ICDI-IQ, plate reader, 10 min; percent FRET-ratio fall versus neutral wells; inhibition, % at 12.3 µM; actives 0.098% (n = 340,000); AID 743397;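 active means mean replicate inhibition of at least 30% and at least 1% of replicates passing that level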;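 further: 0% = median of the neutral control wells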
Efflux pump inh – inhibitors of Candida efflux pumps in yeast, primary screen, S. cerevisiae, Nile Red, multiplex; S. cerevisiae Candida pump triplex; inhibition, % at 10 µM; actives 0.44% (n = 330,000);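 active means plate passing quality check with inhibition over a set limit, or well fluorescence over plate mean plus 4 SD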;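 further: Nile Red retained in pooled yeast measured as flow cytometry median fluorescence; 0% = buffer negative control and 100% = Enniatin B positive control; higher means more Nile Red kept so more efflux inhibition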
SR-BI DiI-HDL act – activators of SR-BI mediated DiI-HDL uptake, primary screen, ldlA[mSR-BI] CHO cells, DiI fluorescence | 3 h; 100 = double the neutral-control signal | activation, % at 12.5 µM | actives 0.096% (n = 320,000);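 active means mean replicate activation of at least 60% and every replicate at or above 60%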;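 further: 0% = median plate neutral-control signal and 100% = twice that signal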
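Material: SR-BI-overexpressing, LDLR-lacking CHO cells; schedule: compound exposure 3 h, 37 °C; reagent: DiI-labelled HDL at 10 µg/mL final; technique: bottom-read fluorescence, 550/595 nm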
SR-BI DiI inh – inhibitors of SR-BI mediated HDL lipid uptake, primary screen, ldlA[mSR-BI] cells, fluorescence, single point; actives 0.96% (n = 320,000); Scavenger receptor class B member 1 (Mus musculus), Q61009; inhibition, % at 12.5 µM; ldlA[mSR-BI] CHO cells, DiI-HDL uptake fluorescence, 3 h;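 active means mean replicate inhibition of at least 70% and a set share of replicates each scoring 70 or more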;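 further: 0% = median of neutral control wells and 100% = median of positive control wells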
Target sequence (Q61009 whole entry, looked up): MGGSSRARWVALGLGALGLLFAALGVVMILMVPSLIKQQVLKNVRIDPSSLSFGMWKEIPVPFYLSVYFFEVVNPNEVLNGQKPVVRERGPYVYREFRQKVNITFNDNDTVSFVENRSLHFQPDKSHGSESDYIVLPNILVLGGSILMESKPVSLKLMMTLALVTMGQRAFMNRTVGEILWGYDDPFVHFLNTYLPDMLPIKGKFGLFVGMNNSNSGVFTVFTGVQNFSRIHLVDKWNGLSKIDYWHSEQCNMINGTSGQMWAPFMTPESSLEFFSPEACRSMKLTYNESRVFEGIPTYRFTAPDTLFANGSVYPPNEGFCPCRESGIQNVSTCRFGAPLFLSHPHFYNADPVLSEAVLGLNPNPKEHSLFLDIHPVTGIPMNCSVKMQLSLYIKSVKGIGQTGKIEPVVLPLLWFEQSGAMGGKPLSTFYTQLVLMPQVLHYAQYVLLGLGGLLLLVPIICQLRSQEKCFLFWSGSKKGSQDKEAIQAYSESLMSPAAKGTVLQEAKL
FN deposit inh – inhibitors of fibronectin matrix deposition, primary screen, AH1F cells, Alexa488-fibronectin fluorescence, plate reader; AH1F fibroblasts, overnight; inhibition, % at 12.6 µM; actives 0.086% (n = 350,000);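 active means mean inhibition across replicates of 30% or more, regardless of how many single replicates reach that level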;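 further: positive control wells lacked labelled fibronectin entirely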
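Material: AH1F fibroblast monolayer depositing Alexa488-labelled fibronectin into matrix | Input: 10000 AH1F cells/well | Medium: DMEM plus 2% serum, read in PBS | Reagent: Alexa488-fibronectin, 24 nM final in well | Compound dosing: One dose per compound, pinned | Schedule: 1 h adhesion, overnight exposure | Measured by: Fluorescence at 485 nm excitation, 525 nm emission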
Numbers without * were called inactive; · = not tested or not shown; + = active, no number. Most compounds without a hit are left out; they make up all but 1.2% or so of the library.

SMILES	CaV13 ICDI inh	Efflux pump inh	SR-BI DiI-HDL act	SR-BI DiI inh	FN deposit inh
CCOc1cc(C=O)ccc1OCCCN1C(=O)NC(C)(C)C1=O	-6	0	15	-15	·
COc1cc(NC(=O)c2ccc(Cl)cc2)c(OC)cc1Cl	-6	0	-74	74*	5
CN(C)C(=O)C[C@@H]1C[C@H]2c3cc(NS(=O)(=O)c4ccccc4)ccc3O[C@H]2[C@@H](CO)O1	·	·	·	·	8
Cc1ccc(S(=O)(=O)N2CCC(C(=O)N3CCCCCCC3)CC2)cc1C	-6	·	·	·	·
O=C(Nc1c(C(=O)c2ccccc2)oc2ccccc12)c1cc(-c2ccccc2O)n[nH]1	-6	-1	-74	74*	8
CS(=O)(=O)c1cccc(NC(=O)c2ccc(Cl)c(Cl)c2)c1	-3	0	-83	83*	·
CCOC(=O)c1nc(NNC(=O)c2ccc([N+](=O)[O-])cc2)sc1C	-2	0	-91	91*	10
COc1ccc(S(=O)(=O)N2CCOCC2)cc1NC(=O)c1cc2c(s1)CCCC2	-18	0	-29	29	0
NC(=O)c1c(NC(=O)COC(=O)c2ccc(S(=O)(=O)Nc3ccccc3)cc2)sc2c1CCCC2	-13	0	-95	95*	-10
CC(C)NC(=O)Nc1ccc2c(c1)C(=O)N([C@@H](C)CO)C[C@H](C)[C@@H](CN(C)S(=O)(=O)c1cccs1)O2	·	·	·	·	0
COCC(=O)Nc1ccc2c(c1)C(=O)N(C)[C@H]1CC[C@H](CC(=O)NCc3ccccc3Cl)O[C@H]1CO2	·	·	·	·	2
NC(=S)NN=C1CCCCCCCCCC1	-10	·	-76	76*	5
COCCNC(=O)C[C@H]1C=C[C@H](NC(=O)NC2CCCC2)[C@H](CO)O1	·	·	·	·	-18
CCO[C@@H]1OC(C(=O)Nc2ccccc2)=C[C@H](c2ccccc2)[C@H]1CCCO	-10	0	-14	14	3
CC(=O)Nc1nc(-c2ccc([N+](=O)[O-])cc2)cs1	1	0	1	-1	2
CN1CCN(C(=O)C[C@H]2CC[C@@H]3[C@H](COC[C@@H](O)CN3Cc3cccc(F)c3)O2)CC1	·	·	·	·	-7
CCc1ccccc1S(=O)(=O)Cc1ccc(C(=O)N2CCN(c3ccccc3OC)CC2)o1	55*	0	-64	64	6
CC1(C(=O)N2CCC(CO)(Cc3cccc(C(F)(F)F)c3)CC2)CC1	-5	0	-85	85*	-1
N#C[C@@H]1[C@H](c2ccccc2-c2cccc(F)c2)[C@H](CO)N1C(=O)C1CCCC1	·	·	·	·	-13
O=[N+]([O-])c1cc(S(=O)(=O)Nc2ccc(Cl)cc2)ccc1N/N=C/c1ccncc1	-5	0	-72	72*	0
CO[C@H]1CN(C)C(=O)c2ccc(NC(=O)c3ccccc3F)cc2OC[C@@H](C)N(CC2CC2)C[C@@H]1C	·	·	·	·	-12
CCC(=O)Nc1ccc(-c2cc(-c3ccccc3)nc(-c3ccc(NC(=O)CC)cc3)n2)cc1	-3	0	103*	-103	3
CCNc1sc(C(=O)c2cccs2)c(N)c1C#N	-3	0	·	·	·
CS(=O)(=O)Nc1ccc2c(c1)[C@@H]1C[C@H](CC(=O)NCc3cccnc3)O[C@H](CO)[C@@H]1O2	·	·	·	·	-6
C[C@@H]1CCCCO[C@H](CN(C)Cc2ccccc2)[C@@H](C)CN([C@@H](C)CO)C(=O)c2cc(NC(=O)c3ccncc3)ccc2O1	·	·	·	·	-2
SMILES	CaV13 ICDI inh	Efflux pump inh	SR-BI DiI-HDL act	SR-BI DiI inh	FN deposit inh
CCc1cccc(CC)c1N1C(=O)c2cc(N3CCOCC3)c([N+](=O)[O-])cc2C1=O	-4	0	-75	75*	-1
O=C(N/N=C/c1ccc[nH]1)c1sc2ccccc2c1Cl	-5	0	-75	75*	-4
COc1ccc(OC)c(-c2cc(C(=O)Nc3cc(C)n(Cc4ccc(Cl)cc4)n3)no2)c1	-5	0	-89	89*	11
O=S(=O)(/C=C/C=C/S(=O)(=O)c1ccccc1)c1ccccc1	-5	·	13	-13	34*
COc1ccc(-c2ccc3c(N)c(C(=O)c4cccc(OC)c4)sc3n2)cc1	-12	0	-25	25	·
CCS(=O)(=O)N1CC2(C1)[C@@H](c1ccccc1)[C@H](CO)N2C(=O)C1CCCC1	·	·	·	·	-1
C[C@@H]1CCCCO[C@H](CN(C)Cc2ccncc2)[C@H](C)CN([C@@H](C)CO)C(=O)c2cc(NS(=O)(=O)c3ccc(F)cc3)ccc2O1	·	·	·	·	-7
CCc1ccc(NC(=O)CSc2nnc(-c3ccco3)o2)cc1	-7	0	16	-16	31*
COc1cc(/C=N\NC(=O)c2ccc(-c3ccccc3)cc2)cc(OC)c1O	-10	0	-92	92*	8
Cc1cc(Br)cn2c(Cc3cccc(F)c3)c(-c3ccc(C#N)cc3)nc12	-5	·	·	·	30*
CCCc1cc(=O)oc2cc(OCC(=O)N3CCN(C(=O)C4COc5ccccc5O4)CC3)ccc12 (configuration not stated)	-5	0	-87	87*	7
Cc1c(CC(=O)N2CCN(C(=O)C3COc4ccccc4O3)CC2)c(=O)oc2cc(O)c(Cl)cc12 (configuration not stated)	1	0	6	-6	4
CCN(C(=O)c1cn(C)c(=O)c2cc(OC)c(OC)cc12)c1cc(OC)ccc1OC	·	0	67*	-67	·
C[C@@H]1CN([C@H](C)CO)C(=O)c2cc(NC(=O)Cc3ccccc3)ccc2O[C@@H](C)CCCCO[C@@H]1CN(C)S(=O)(=O)c1ccccc1	·	·	·	·	-3
CCC(C)n1c(=N)c(C#N)cc2c(=O)n3cc(C)ccc3nc21 (configuration not stated)	57*	0	-2	2	-1
CN(C)C(=O)c1cccc(-c2ccc([C@H]3[C@H](CO)N4C(=O)CN(C(=O)C5CCCC5)C[C@@H]34)cc2)c1	·	·	·	·	-1
CN(c1cccc(NC(=O)CN(c2ccc(C34CC5CC(CC(C5)C3)C4)cc2)S(C)(=O)=O)c1)S(C)(=O)=O	·	0	76*	-76	·
Cc1cc(NC(=O)c2cc(-c3ccncc3)nc3c(C)cccc23)no1	-7	0	-71	71*	·
Cc1cccc(-c2nnc3n2N=C(c2ccccc2)CS3)c1	-5	0	-39	39	+
O=C(NN=Cc1ccc(O)cc1O)c1ccccc1NS(=O)(=O)c1cccs1	-5	0	-97	97*	-17

Bioassay records as filed in PubChem.
